In PubChem BioAssay AID2465 (Broad Institute, 2010):
The whole screen tested about 24,000 compounds, of which fewer than 10 were called active. No stated cut-off is given here; in the data, active means caspase activation above about 5.9%; inconclusive means no clear call, values can overlap the other calls; inactive means below about 2.2%. The list is a sample of the results.

Assay: Bcl2-A1 antagonists releasing BIM, apoptosis – cell-based, luminescence, HTS, two replicates, primary screen (AID 2465)
Conditions: MEF A1-2A-BIM cells, caspase-Glo luminescence, 3 h; active compounds read high; percent of clofoctol response, DMSO zero; concentration not given here
Outline: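 Test system – A1-2A-BIM-expressing MEF cells · Input – 2500 cells/well · Medium – RPMI-1640 growth medium with 10% FBS · Compound dosing – 50 nL pinned compound · Timing – 3 h compound exposure at 37 °C · Technique – Caspase-Glo luminescence (DEVD substrate) · Evaluation – Caspase-3/7 activity from luminescence increase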

Caspase activation, inactive:
Cc1noc(C)c1NC(=O)Nc1ccc2c(c1)CC(=O)N([C@@H](C)CO)C[C@@H](C)[C@H](CN(C)C(=O)NC1CCCCC1)O2 -0.291%, Cc1ccc(S(=O)(=O)Nc2ccc3c(c2)C(=O)N([C@@H](C)CO)C[C@@H](C)[C@@H](CN(C)Cc2ccc(C(F)(F)F)cc2)OCCCC[C@@H](C)O3)cc1 0.898%, CNC[C@H]1OCCCC[C@H](C)Oc2ccc(NS(=O)(=O)c3ccc(Cl)cc3)cc2C(=O)N([C@@H](C)CO)C[C@@H]1C -0.41%, COc1ccc(NC(=O)N(C)C[C@@H]2Oc3ccc(NC(=O)CCN4CCOCC4)cc3C(=O)N([C@@H](C)CO)C[C@H]2C)cc1 0.238%, C[C@@H]1CCCCO[C@H](CN(C)Cc2ccccc2)[C@H](C)CN([C@H](C)CO)C(=O)c2cc(NS(=O)(=O)c3ccc(Cl)cc3)ccc2O1 -0.0813%, C[C@H](CO)N1C[C@H](C)[C@H](CN(C)S(=O)(=O)c2ccccc2)Oc2c(NC(=O)CCCCCC(=O)Nc3ccccc3N)cccc2C1=O -0.28%, C[C@H](CO)N1C[C@H](C)[C@H](CN(C)S(C)(=O)=O)Oc2ccc(NC(=O)c3ccncc3)cc2CC1=O -0.8%, C[C@H]1CN([C@@H](C)CO)C(=O)CCCn2cc(nn2)CO[C@H]1CN(C)C(=O)Nc1cccc(C(F)(F)F)c1 -0.271%, COc1ccc(NC(=O)Nc2ccc3c(c2)C(=O)N([C@@H](C)CO)C[C@H](C)[C@@H](CN(C)C(=O)Nc2cccc4ccccc24)OCCCC[C@@H](C)O3)cc1 0.279%, C[C@H](CO)N1C[C@H](C)[C@@H](CN(C)S(=O)(=O)c2ccccc2)Oc2ccc(NC(=O)Nc3ccc(F)cc3)cc2CC1=O -0.112%, C[C@@H]1CN([C@H](C)CO)C(=O)c2cc(NC(=O)C3CCCCC3)ccc2O[C@H]1CN(C)C(=O)Nc1ccccc1 -0.382%, C[C@H]1CN([C@@H](C)CO)C(=O)CCCn2cc(nn2)CO[C@@H]1CN(C)C(=O)Nc1ccccc1 0.231%, COc1ccc(NC(=O)N(C)C[C@@H]2Oc3ccc(NS(=O)(=O)c4ccc(Cl)cc4)cc3C(=O)N([C@H](C)CO)C[C@@H]2C)cc1 0.258%, C[C@@H]1CN([C@@H](C)CO)C(=O)CCCn2cc(nn2)CO[C@@H]1CN(C)Cc1ccccc1C(=O)O 0.264%, O=C(CCCCC(=O)N/N=C/c1ccc[nH]1)NO -0.0327%, COc1ccc(NC(=O)N(C)C[C@H]2OCCCC[C@@H](C)Oc3ccc(NS(=O)(=O)c4ccc(F)cc4)cc3C(=O)N([C@@H](C)CO)C[C@@H]2C)cc1 -0.991%
